Results from ChEMBL document CHEMBL1629670, “In vitro activities of retigeric acid B alone and in combination with azole antifungal agents against Candida albicans” (2009).
In brackets after ≈: the same amount, converted by molar mass. Activity calls are given as the source filed them. The rule behind the calls is not given here.

Legend:
Candida albicans [1] = assay: Antifungal activity against Candida albicans CA3 after 48 hrs by broth microdilution method in presence of fluconazole; type: functional
In short: (§1)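 Checkerboard broth microdilution (CLSI M27-A2) on clinical isolates in RPMI 1640 buffered to pH 7.0 with 0.165 M MOPS. Final inoculum was 0.5 x 10^3 to 2.5 x 10^3 CFU/ml. RAB was tested at 0.25–16 µg/ml against FLC at 0.008–8 µg/ml, or against KCZ or ITR at 0.001–1 µg/ml. Plates ran 48 h at 35°C, read by background-subtracted OD490. MIC was taken at 80% growth reduction versus drug-free control. Run in triplicate.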

Candida albicans [2] = assay: Antifungal activity against Candida albicans CA138 after 48 hrs by broth microdilution method in presence of itraconazole; type: functional; in short: as §1
Candida albicans [3] = assay: Antifungal activity against Candida albicans CA10 assessed as log reduction in fungal burden at 8 ug/ml after 48 hrs by time kill analysis in presence of ketoconazole; type: functional, organism-based
In short: (§2)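 Time-kill on CA10 in RPMI 1640 starting at 10^5 CFU/ml. Treatments were RAB 8 µg/ml combined with FLC 8 µg/ml, ITR 8 µg/ml or KCZ 2 µg/ml; DMSO <1%; drug-free growth control. Samples were taken before treatment and at 6, 12, 24 and 48 h, then diluted, plated and counted after 48 h at 35°C.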

Candida albicans [4] = assay: Antifungal activity against Candida albicans CA1 after 48 hrs by broth microdilution method in presence of ketoconazole; type: functional; in short: as §1
Candida albicans [5] = assay: Antifungal activity against Candida albicans CA4 after 48 hrs by broth microdilution method in presence of itraconazole; type: functional; in short: as §1
Candida albicans [6] = assay: Antifungal activity against Candida albicans CA127 after 48 hrs by broth microdilution method; type: functional; settings: CA127, 48 h
In short: (§3)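 CLSI M27-A2 broth microdilution of clinical isolates in RPMI 1640 buffered to pH 7.0 with 0.165 M MOPS. Final inoculum 0.5 x 10^3 to 2.5 x 10^3 cells/ml, incubated 35°C for 48 h. Growth read as OD490 with background subtracted. MIC taken as the lowest drug concentration giving 80% growth reduction versus drug-free control. Run in triplicate.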

Candida albicans [7] = assay: Antifungal activity against Candida albicans CA10 assessed as cell viability after 2 hrs by XTT reduction assay in presence of fluconazole; type: functional, organism-based
In short: (§4)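 Viability was read on CA10 time-kill cultures grown in RPMI 1640 from 10^5 CFU/ml. Treatments were RAB 8 µg/ml plus FLC 8 µg/ml, ITR 8 µg/ml or KCZ 2 µg/ml, with DMSO <1%. At each sampling time a 100-µl aliquot got XTT-menadione (final 0.25 mg/ml and 5 µM) and was held in the dark up to 2 h at 35°C. Formazan was read at 490 nm; triplicate means.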

Candida albicans [8] = assay: Antifungal activity against Candida albicans CA10 assessed as log reduction in fungal burden at 8 ug/ml after 48 hrs by time kill analysis in presence of itraconazole; type: functional, organism-based; in short: as §2
Candida albicans [9] = assay: Antifungal activity against Candida albicans CA2 after 48 hrs by broth microdilution method in presence of itraconazole; type: functional; in short: as §1
Candida albicans [10] = assay: Antifungal activity against Candida albicans CA3 after 48 hrs by broth microdilution method in presence of itraconazole; type: functional; in short: as §1
Candida albicans [11] = assay: Antifungal activity against Candida albicans CA127 after 48 hrs by broth microdilution method in presence of itraconazole; type: functional; in short: as §1
Candida albicans [12] = assay: Antifungal activity against Candida albicans CA3 after 48 hrs by broth microdilution method; type: functional; settings: CA3, 48 h; in short: as §3
Candida albicans [13] = assay: Antifungal activity against Candida albicans CA138 after 48 hrs by broth microdilution method in presence of ketoconazole; type: functional; in short: as §1
Candida albicans [14] = assay: Antifungal activity against Candida albicans CA10 assessed as cell viability after 2 hrs by XTT reduction assay in presence of ketoconazole; type: functional, organism-based; in short: as §4
Candida albicans [15] = assay: Antifungal activity against Candida albicans CA138 after 48 hrs by broth microdilution method in presence of fluconazole; type: functional; in short: as §1
Candida albicans [16] = assay: Antifungal activity against Candida albicans CA4 after 48 hrs by broth microdilution method in presence of ketoconazole; type: functional; in short: as §1
Candida albicans [17] = assay: Antifungal activity against Candida albicans CA132 after 48 hrs by broth microdilution method in presence of itraconazole; type: functional; in short: as §1
Candida albicans [18] = assay: Antifungal activity against Candida albicans CA10 after 48 hrs by broth microdilution method in presence of itraconazole; type: functional; in short: as §1
Candida albicans [19] = assay: Antifungal activity against Candida albicans CA132 after 48 hrs by broth microdilution method in presence of fluconazole; type: functional; in short: as §1
Candida albicans [20] = assay: Antifungal activity against Candida albicans CA135 after 48 hrs by broth microdilution method; type: functional; settings: CA135, 48 h; in short: as §3
Candida albicans [21] = assay: Antifungal activity against Candida albicans CA10 assessed as log reduction in fungal burden at 8 ug/ml after 48 hrs by time kill analysis in presence of fluconazole; type: functional, organism-based; in short: as §2
Candida albicans [22] = assay: Antifungal activity against Candida albicans CA132 after 48 hrs by broth microdilution method in presence of ketoconazole; type: functional; in short: as §1
Candida albicans [23] = assay: Antifungal activity against Candida albicans CA10 after 48 hrs by broth microdilution method in presence of fluconazole; type: functional; in short: as §1
Candida albicans [24] = assay: Antifungal activity against Candida albicans CA4 after 48 hrs by broth microdilution method in presence of fluconazole; type: functional; in short: as §1
Candida albicans [25] = assay: Antifungal activity against Candida albicans CA2 after 48 hrs by broth microdilution method in presence of fluconazole; type: functional; in short: as §1
Candida albicans [26] = assay: Antifungal activity against Candida albicans CA127 after 48 hrs by broth microdilution method in presence of ketoconazole; type: functional; in short: as §1
Candida albicans [27] = assay: Antifungal activity against Candida albicans CA137 after 48 hrs by broth microdilution method in presence of itraconazole; type: functional; in short: as §1
Candida albicans [28] = assay: Antifungal activity against Candida albicans CA135 after 48 hrs by broth microdilution method in presence of itraconazole; type: functional; in short: as §1
Candida albicans [29] = assay: Antifungal activity against Candida albicans CA2 after 48 hrs by broth microdilution method in presence of ketoconazole; type: functional; in short: as §1
Candida albicans [30] = assay: Antifungal activity against Candida albicans CA137 after 48 hrs by broth microdilution method in presence of ketoconazole; type: functional; in short: as §1
Candida albicans [31] = assay: Antifungal activity against Candida albicans CA1 after 48 hrs by broth microdilution method; type: functional; settings: CA1, 48 h; in short: as §3
Candida albicans [32] = assay: Antifungal activity against Candida albicans CA1 after 48 hrs by broth microdilution method in presence of itraconazole; type: functional; in short: as §1
Candida albicans [33] = assay: Antifungal activity against Candida albicans CA135 after 48 hrs by broth microdilution method in presence of ketoconazole; type: functional; in short: as §1
Candida albicans [34] = assay: Antifungal activity against Candida albicans CA10 after 48 hrs by broth microdilution method; type: functional; settings: CA10, 48 h; in short: as §3
Candida albicans [35] = assay: Antifungal activity against Candida albicans CA10 assessed as cell viability after 2 hrs by XTT reduction assay in presence of itraconazole; type: functional, organism-based; in short: as §4
Candida albicans [36] = assay: Antifungal activity against Candida albicans CA4 after 48 hrs by broth microdilution method; type: functional; settings: CA4, 48 h; in short: as §3
Candida albicans [37] = assay: Antifungal activity against Candida albicans CA127 after 48 hrs by broth microdilution method in presence of fluconazole; type: functional; in short: as §1
Candida albicans [38] = assay: Antifungal activity against Candida albicans CA10 after 48 hrs by broth microdilution method in presence of ketoconazole; type: functional; in short: as §1
Candida albicans [39] = assay: Antifungal activity against Candida albicans CA137 after 48 hrs by broth microdilution method; type: functional; settings: CA137, 48 h; in short: as §3
Candida albicans [40] = assay: Antifungal activity against Candida albicans CA2 after 48 hrs by broth microdilution method; type: functional; settings: CA2, 48 h; in short: as §3
Candida albicans [41] = assay: Antifungal activity against Candida albicans CA135 after 48 hrs by broth microdilution method in presence of fluconazole; type: functional; in short: as §1
Candida albicans [42] = assay: Antifungal activity against Candida albicans CA137 after 48 hrs by broth microdilution method in presence of fluconazole; type: functional; in short: as §1
Candida albicans [43] = assay: Antifungal activity against Candida albicans CA132 after 48 hrs by broth microdilution method; type: functional; settings: CA132, 48 h; in short: as §3
Candida albicans [44] = assay: Antifungal activity against Candida albicans CA1 after 48 hrs by broth microdilution method in presence of fluconazole; type: functional; in short: as §1
Candida albicans [45] = assay: Antifungal activity against Candida albicans CA138 after 48 hrs by broth microdilution method; type: functional; settings: CA138, 48 h; in short: as §3
Candida albicans [46] = assay: Antifungal activity against Candida albicans CA3 after 48 hrs by broth microdilution method in presence of ketoconazole; type: functional; in short: as §1

## CC(C)[C@H]1CC[C@@H]2[C@]1(C)CC[C@]1(C)[C@H]3CC[C@@H]4[C@](C(=O)O)(C[C@@H](O)[C@H](O)[C@@]4(C)C(=O)O)C3=CC[C@@]21C [RETIGERIC ACID B]
Candida albicans [1]
  fractional inhibitory concentration index (FICI): 0.5
Candida albicans [2]
  fractional inhibitory concentration index (FICI): 0.254
Candida albicans [3]
  Activity: Active
Candida albicans [4]
  fractional inhibitory concentration index (FICI): 0.375
Candida albicans [5]
  fractional inhibitory concentration index (FICI): 0.625
Candida albicans [6]
  MIC: 16 µg/mL (≈ 31.8 µM)
Candida albicans [7]
  Activity: Active
Candida albicans [8]
  Activity: Active
Candida albicans [9]
  fractional inhibitory concentration index (FICI): 0.375
Candida albicans [10]
  fractional inhibitory concentration index (FICI): 0.375
Candida albicans [11]
  fractional inhibitory concentration index (FICI): 0.375
Candida albicans [12]
  MIC: 16 µg/mL (≈ 31.8 µM)
Candida albicans [13]
  fractional inhibitory concentration index (FICI): 0.254
Candida albicans [14]
  Activity: Active
Candida albicans [15]
  fractional inhibitory concentration index (FICI): 0.252
Candida albicans [16]
  fractional inhibitory concentration index (FICI): 0.75
Candida albicans [17]
  fractional inhibitory concentration index (FICI): 0.75
Candida albicans [18]
  fractional inhibitory concentration index (FICI): 0.252
Candida albicans [19]
  fractional inhibitory concentration index (FICI): 0.75
Candida albicans [20]
  MIC: 16 µg/mL (≈ 31.8 µM)
Candida albicans [21]
  Activity: Active
Candida albicans [22]
  fractional inhibitory concentration index (FICI): 0.625
Candida albicans [23]
  fractional inhibitory concentration index (FICI): 0.126
Candida albicans [24]
  fractional inhibitory concentration index (FICI): 0.625
Candida albicans [25]
  fractional inhibitory concentration index (FICI): 0.25
Candida albicans [26]
  fractional inhibitory concentration index (FICI): 0.625
Candida albicans [27]
  fractional inhibitory concentration index (FICI): 0.258
Candida albicans [28]
  fractional inhibitory concentration index (FICI): 0.254
Candida albicans [29]
  fractional inhibitory concentration index (FICI): 0.253
Candida albicans [30]
  fractional inhibitory concentration index (FICI): 0.25
Candida albicans [31]
  MIC: 8 µg/mL (≈ 15.9 µM)
Candida albicans [32]
  fractional inhibitory concentration index (FICI): 0.75
Candida albicans [33]
  fractional inhibitory concentration index (FICI): 0.125
Candida albicans [34]
  MIC: 16 µg/mL (≈ 31.8 µM)
Candida albicans [35]
  Activity: Active
Candida albicans [36]
  MIC: 8 µg/mL (≈ 15.9 µM)
Candida albicans [37]
  fractional inhibitory concentration index (FICI): 0.5
Candida albicans [38]
  fractional inhibitory concentration index (FICI): 0.254
Candida albicans [39]
  MIC: 16 µg/mL (≈ 31.8 µM)
Candida albicans [40]
  MIC: 16 µg/mL (≈ 31.8 µM)
Candida albicans [41]
  fractional inhibitory concentration index (FICI): 0.127
Candida albicans [42]
  fractional inhibitory concentration index (FICI): 0.252
Candida albicans [43]
  MIC: 8 µg/mL (≈ 15.9 µM)
Candida albicans [44]
  fractional inhibitory concentration index (FICI): 0.5
Candida albicans [45]
  MIC: 8 µg/mL (≈ 15.9 µM)
Candida albicans [46]
  fractional inhibitory concentration index (FICI): 0.25

## CC(=O)N1CCN(c2ccc(OCC3COC(Cn4ccnc4)(c4ccc(Cl)cc4Cl)O3)cc2)CC1 (stereo unspecified) [KETOCONAZOLE]
Candida albicans [6]
  MIC: 0.031 µg/mL (≈ 0.0583 µM)
Candida albicans [12]
  MIC: 0.062 µg/mL (≈ 0.117 µM)
Candida albicans [20]
  MIC: 16 µg/mL (≈ 30.1 µM)
Candida albicans [31]
  MIC: 0.031 µg/mL (≈ 0.0583 µM)
Candida albicans [34]
  MIC: 16 µg/mL (≈ 30.1 µM)
Candida albicans [36]
  MIC: 0.062 µg/mL (≈ 0.117 µM)
Candida albicans [39]
  MIC: 16 µg/mL (≈ 30.1 µM)
Candida albicans [40]
  MIC: 0.016 µg/mL (≈ 0.0301 µM)
Candida albicans [43]
  MIC: 0.031 µg/mL (≈ 0.0583 µM)
Candida albicans [45]
  MIC: 16 µg/mL (≈ 30.1 µM)
